Measured values from ChEMBL document CHEMBL1155267, “Synthesis of novel bioactive derivatives of 3-(4-chlorophenyl)-2-hydrazino-5,6,7,8-tetrahydrobenzo(b)thieno[2,3-d]pyrimidine-4(3H)-ones” (2009).

Legend:
Format in all cases: functional
Mus musculus [1] = assay: Anticonvulsant activity in Swiss albino mouse assessed as protection against PTZ-induced clonic convulsions at 9 mg/kg, ip administered after 30 mins PTZ challenge measured for 20 mins; conditions: route intraperitoneal
Procedure, shortened: (§1)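 Groups of six mice got the test suspension in 1% CMC i.p. at the stated dose. After 30 min they received aqueous PTZ 85 mg/kg s.c. and were watched for 20 min for clonic convulsions. The result is the percentage of animals protected.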

Mus musculus [2] = assay: Anticonvulsant activity in Swiss albino mouse assessed as protection against PTZ-induced clonic convulsions at 8 mg/kg, ip administered after 30 mins PTZ challenge measured for 20 mins; conditions: route intraperitoneal; procedure, shortened: as §1
Mus musculus [3] = assay: Anticonvulsant activity in Swiss albino mouse assessed as protection against PTZ-induced clonic convulsions at 10 mg/kg, ip administered after 30 mins PTZ challenge measured for 20 mins; conditions: route intraperitoneal; procedure, shortened: as §1
Mus musculus [4] = assay: Skeletal muscle relaxant activity in Swiss albino mouse assessed as number of falls form rotarod at 5 mg/kg, ip after 30 mins by rotarod method relative to Diazepam; set-up: scale not given: the % may be the effect or the level left; conditions: route intraperitoneal
Procedure, shortened: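 Mice 25–40 g, six per group, were dosed at 5 mg/kg in 1% CMC, with each group serving as its own control. Falls per min on the Rotarod were recorded before dosing and 30 min after. % relaxation = (mean increase in falls − mean control)/mean control ×100. Mean ± SEM, n=6.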

Mus musculus [5] = assay: Anticonvulsant activity in Swiss albino mouse assessed as protection against PTZ-induced clonic convulsions administered after 30 mins PTZ challenge measured for 20 mins
Procedure, shortened: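 Mice (groups of six) got the test suspension in 1% CMC i.p., then 30 min later aqueous PTZ 85 mg/kg s.c. Clonic convulsions were watched for 20 min. The number of animals protected per group served as the percentage response for calculating ED50.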

Mus musculus [6] = assay: Antidepressant activity in Swiss albino mouse at 5 mg/kg, ip after 60 mins by photoactometer method; conditions: route intraperitoneal
Procedure, shortened: (§2)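 Swiss albino mice of either sex, 25–40 g, six per group, acclimatised 10 min. Baseline photoactometer counts were taken over 10 min. Dosing was 5 mg/kg i.p. in 1% CMC, with each group serving as its own control. At 20 and 50 min animals entered the chamber, rested 10 min, then counts were taken for 10 min. % depression = (control − decrease in count)/control ×100. Mean ± SEM, n=6.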

Mus musculus [7] = assay: Antidepressant activity in Swiss albino mouse at 5 mg/kg, ip after 30 mins by photoactometer method; conditions: route intraperitoneal; procedure, shortened: as §2
Mus musculus [8] = assay: Anticonvulsant activity in Swiss albino mouse assessed as protection against PTZ-induced clonic convulsions at 6 mg/kg, ip administered after 30 mins PTZ challenge measured for 20 mins; conditions: route intraperitoneal; procedure, shortened: as §1
Mus musculus [9] = assay: Anticonvulsant activity in Swiss albino mouse assessed as protection against PTZ-induced clonic convulsions at 5 mg/kg, ip administered after 30 mins PTZ challenge measured for 20 mins; conditions: route intraperitoneal; procedure, shortened: as §1
Mus musculus [10] = assay: Anticonvulsant activity in Swiss albino mouse assessed as protection against PTZ-induced clonic convulsions at 7 mg/kg, ip administered after 30 mins PTZ challenge measured for 20 mins; conditions: route intraperitoneal; procedure, shortened: as §1
Mus musculus [11] = assay: Anticonvulsant activity in Swiss albino mouse assessed as protection against PTZ-induced clonic convulsions at 4 mg/kg, ip administered after 30 mins PTZ challenge measured for 20 mins; conditions: route intraperitoneal; procedure, shortened: as §1
Mus musculus [12] = assay: Anticonvulsant activity in Swiss albino mouse assessed as protection against PTZ-induced clonic convulsions at 11 mg/kg, ip administered after 30 mins PTZ challenge measured for 20 mins; conditions: route intraperitoneal; procedure, shortened: as §1

Q: Which Activity (Mus musculus [1]) does the source give for `CCc1nnc2n(-c3ccc(Cl)cc3)c(=O)c3c4c(sc3n12)CCCC4` here?
A: 66.66%

Q: And the Activity (Mus musculus [2])?
A: 33.33%

Q: And the Activity (Mus musculus [3])?
A: 100%

Q: What about the Activity (Mus musculus [4]) of the same molecule?
A: 105.49%

Q: And the ED50 (Mus musculus [5])?
A: 8.5 mg/kg

Q: And the Activity (Mus musculus [6])?
A: 83.92%

Q: What about the Activity (Mus musculus [7]) of the same molecule?
A: 71.42%

Q: With `O=c1c2c3c(sc2n2c(S)nnc2n1-c1ccc(Cl)cc1)CCCC3` as the molecule, how does the Activity (Mus musculus [4]) read?
A: 109.62%

Q: What about the Activity (Mus musculus [8]) of the same molecule?
A: 66.66%

Q: What about the Activity (Mus musculus [9]) of the same molecule?
A: 33.33%

Q: What about the ED50 (Mus musculus [5]) of the same molecule?
A: 5.5 mg/kg

Q: And the Activity (Mus musculus [6])?
A: 90%

Q: What about the Activity (Mus musculus [10]) of the same molecule?
A: 100%

Q: And the Activity (Mus musculus [7])?
A: 81.71%

Q: With `Nc1nnc2n(-c3ccc(Cl)cc3)c(=O)c3c4c(sc3n12)CCCC4` as the molecule, how does the Activity (Mus musculus [2]) read?
A: 100%

Q: What about the Activity (Mus musculus [4]) of the same molecule?
A: 107.52%

Q: What about the Activity (Mus musculus [8]) of the same molecule?
A: 16.66%

Q: What about the ED50 (Mus musculus [5]) of the same molecule?
A: 6.73 mg/kg

Q: And the Activity (Mus musculus [6])?
A: 88.78%

Q: What about the Activity (Mus musculus [10]) of the same molecule?
A: 66.66%

Q: And the Activity (Mus musculus [7])?
A: 82.24%

Q: With `CCCc1nnc2n(-c3ccc(Cl)cc3)c(=O)c3c4c(sc3n12)CCCC4` as the molecule, how does the Activity (Mus musculus [11]) read?
A: 16.66%

Q: What about the Activity (Mus musculus [4]) of the same molecule?
A: 116.62%

Q: And the Activity (Mus musculus [8])?
A: 100%

Q: What about the Activity (Mus musculus [9]) of the same molecule?
A: 83.33%

Q: What about the ED50 (Mus musculus [5]) of the same molecule?
A: 4.4 mg/kg

Q: And the Activity (Mus musculus [6])?
A: 90.4%

Q: What about the Activity (Mus musculus [7]) of the same molecule?
A: 78.78%

Q: How did the Activity (Mus musculus [1]) turn out when `Cc1nnc2n(-c3ccc(Cl)cc3)c(=O)c3c4c(sc3n12)CCCC4` was run?
A: 33.33%

Q: What about the Activity (Mus musculus [3]) of the same molecule?
A: 83.33%

Q: And the Activity (Mus musculus [4])?
A: 102.75%

Q: And the Activity (Mus musculus [12])?
A: 100%

Q: What about the ED50 (Mus musculus [5]) of the same molecule?
A: 9.33 mg/kg

Q: And the Activity (Mus musculus [6])?
A: 82.65%

Q: What about the Activity (Mus musculus [7]) of the same molecule?
A: 75.51%

Q: Which results are given for `CN1C(=O)CN=C(c2ccccc2)c2cc(Cl)ccc21` [DIAZEPAM]?
A: ED50 (Mus musculus [5]): 1.18 mg/kg; Activity (Mus musculus [6]): 89.32%; Activity (Mus musculus [7]): 85.43%
